Source: ChEMBL document CHEMBL4007473, “Discovery of Potent and Orally Bioavailable GPR40 Full Agonists Bearing Thiophen-2-ylpropanoic Acid Scaffold” (J Med Chem, 2017)
Active and inactive are the calls of the source. No cut-off for these calls is given here.

Columns and labels:
[1] = Inhibition of hepatobiliary transporter in Sprague-Dawley rat sandwich-cultured rat hepatocytes assessed as decrease in d8-TCA by measuring biliary excretion index at 1 to 25 uM incubated for 15 mins followed by d8-TCA addition measured after 15 mins by LC-MS/MS analysis; assay type: ADME; details: 0.25 h
Summary of the method: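 Sandwich-cultured hepatocytes from male SD rats exposed to compound 15 min in standard HBSS. Cells rinsed and pre-incubated 15 min at 37 ℃ in standard or Ca2+-free HBSS, then incubated 15 min with compound plus 1 µM d8-TCA. Washed with ice-cold PBS; cellular d8-TCA measured by LC-MS/MS. BEI = (A_HBSS – A_Ca-free)/A_HBSS × 100%.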

[2] = target: T1, Free fatty acid receptor 4 (Homo sapiens, UniProt Q5NUL3); experiment: Agonist activity at human GPR120 expressed in CHO cells assessed as increase in intracellular Ca2+ flux by Fluo 4-AM dye based assay; assay type: functional, cell-based
T1 sequence (Q5NUL3 whole entry): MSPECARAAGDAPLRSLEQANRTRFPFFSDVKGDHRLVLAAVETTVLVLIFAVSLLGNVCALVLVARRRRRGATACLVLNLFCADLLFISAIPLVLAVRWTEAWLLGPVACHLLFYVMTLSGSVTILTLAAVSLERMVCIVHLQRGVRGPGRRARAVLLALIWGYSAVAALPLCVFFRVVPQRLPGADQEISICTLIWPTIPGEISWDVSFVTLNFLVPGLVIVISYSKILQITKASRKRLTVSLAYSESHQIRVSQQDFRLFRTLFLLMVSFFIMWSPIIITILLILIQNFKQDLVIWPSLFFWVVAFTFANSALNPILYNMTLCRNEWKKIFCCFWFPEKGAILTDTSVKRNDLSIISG
Summary of the method: (§1)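 CHO cells stably expressing hGPR40 or hGPR120, seeded and incubated overnight at 37 ℃, 5% CO2. Loaded 90 min with Fluo 4-AM (3 μM) and probenecid (2.5 mM) in HBSS/0.1% BSA, washed, equilibrated 10 min. Ca2+ read as change in 585/525 ratio before and after compound addition; EC50 and Emax fitted from curves, Emax relative to reference agonist 4; mean ± SD, three independent experiments.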

[3] = target: T2, Peroxisome proliferator-activated receptor gamma (Homo sapiens, UniProt P37231); experiment: Agonist activity at PPARgamma (unknown origin) expressed in HEK293T cells by luciferase reporter gene assay; assay type: cell-based
T2 sequence (P37231 whole entry): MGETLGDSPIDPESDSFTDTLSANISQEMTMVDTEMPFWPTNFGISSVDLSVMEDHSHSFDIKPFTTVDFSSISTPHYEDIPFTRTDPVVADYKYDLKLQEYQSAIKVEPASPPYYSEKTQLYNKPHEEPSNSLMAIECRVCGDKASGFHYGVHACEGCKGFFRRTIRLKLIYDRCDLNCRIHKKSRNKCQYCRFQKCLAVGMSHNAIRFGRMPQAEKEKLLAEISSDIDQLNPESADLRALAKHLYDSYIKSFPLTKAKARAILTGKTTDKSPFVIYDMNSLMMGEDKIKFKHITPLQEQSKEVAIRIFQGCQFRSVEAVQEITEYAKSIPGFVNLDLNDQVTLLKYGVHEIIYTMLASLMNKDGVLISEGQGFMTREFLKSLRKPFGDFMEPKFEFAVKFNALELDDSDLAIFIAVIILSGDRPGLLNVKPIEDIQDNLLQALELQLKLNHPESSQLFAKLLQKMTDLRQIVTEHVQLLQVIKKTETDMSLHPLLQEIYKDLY

[4] = system: Mus musculus; experiment: Antidiabetic activity in ICR mouse assessed as decrease in blood glucose AUC at 10 to 20 mg/kg, po administered 30 mins prior to glucose challenge measured 120 mins post dose by OGTT; assay type: functional, organism-based
Summary of the method: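 Six-week-old male ICR mice fasted 16 h, n = 10 per group, dosed orally in 0.5% methylcellulose/20% PEG400 (10 or 20 mg/kg). Oral glucose load 2.5 g/kg by gavage 30 min later. Tail-vein glucose read at -30, 0, 30, 60, 90 and 120 min; AUC0-120 min computed and compared with vehicle.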

[5] = Oral bioavailability in Sprague-Dawley rat plasma at 10 mg/kg administered via gavage by LC/MS analysis; assay type: ADME, organism-based
Summary of the method: (§2)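 Male SD rats (200 ± 20 g), acclimated 7 days, fasted overnight with water; n = 4 per route, 10 mg/kg by oral gavage or 1 mg/kg iv via tail vein. Plasma separated by centrifugation and stored at -80 ℃; drug measured by ESI triple-quadrupole LC-MS. Parameters from non-compartmental analysis, reported as mean ± SD. F = (AUCpo/Dosepo)/(AUCiv/Doseiv) × 100%.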

[6] = Cmax in Sprague-Dawley rat plasma at 1 mg/kg, iv by LC/MS analysis; assay type: ADME, organism-based; parameters: dose 1 mg/kg, route intravenous; summary of the method: as §2
[7] = Cmax in Sprague-Dawley rat plasma at 10 mg/kg administered via oral gavage by LC/MS analysis; assay type: ADME, organism-based; parameters: dose 10 mg/kg, route oral; summary of the method: as §2
[8] = AUC (0 to t) in Sprague-Dawley rat plasma at 1 mg/kg, iv by LC/MS analysis; assay type: ADME, organism-based; summary of the method: as §2
[9] = AUC (0 to t) in Sprague-Dawley rat plasma at 10 mg/kg administered via oral gavage by LC/MS analysis; assay type: ADME, organism-based; summary of the method: as §2
[10] = Half life in Sprague-Dawley rat plasma at 1 mg/kg, iv by LC/MS analysis; assay type: ADME, organism-based; summary of the method: as §2
[11] = Half life in Sprague-Dawley rat plasma at 10 mg/kg administered via oral gavage by LC/MS analysis; assay type: ADME, organism-based; summary of the method: as §2
[12] = Tmax in Sprague-Dawley rat plasma at 10 mg/kg administered via oral gavage by LC/MS analysis; assay type: ADME, organism-based; summary of the method: as §2
[13] = Mean residence time (last) in Sprague-Dawley rat plasma at 1 mg/kg, iv by LC/MS analysis; assay type: ADME, organism-based; summary of the method: as §2
[14] = Mean residence time (last) in Sprague-Dawley rat plasma at 10 mg/kg administered via oral gavage by LC/MS analysis; assay type: ADME, organism-based; summary of the method: as §2
[15] = target: Free fatty acid receptor 1 (Mus musculus) (UniProt Q76JU9); experiment: Agonist activity at GPR40 in mouse MIN6 cells assessed as increase in 25 mM glucose-stimulated insulin secretion at 10 uM after 1 hr by ELISA; assay type: cell-based
Summary of the method: (§3)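 MIN6 cells pre-incubated 2 h at 37 ℃ in KRBH buffer with 0.1% BSA, then stimulated 1 h at 37 ℃ with 2 mM or 25 mM glucose, alone or with test agents. Insulin secreted into supernatant quantified by ELISA; mean ± SD of four independent experiments, compared with DMSO.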

[16] = target: Free fatty acid receptor 1 (Mus musculus) (UniProt Q76JU9); experiment: Agonist activity at GPR40 in mouse MIN6 cells assessed as increase in 25 mM glucose-stimulated insulin secretion at 300 nM after 1 hr by ELISA; assay type: cell-based; summary of the method: as §3
[17] = target: Free fatty acid receptor 1 (Mus musculus) (UniProt Q76JU9); experiment: Agonist activity at GPR40 in mouse MIN6 cells assessed as increase in 2 mM glucose-stimulated insulin secretion at 0.1 to 3 uM after 1 hr by ELISA; assay type: cell-based; summary of the method: as §3
[18] = target: T3, Free fatty acid receptor 1 (Homo sapiens, UniProt O14842); experiment: Agonist activity at human GPR40 expressed in HEK293T cells transfected with 0.05 ug of GPR40 expression plasmid assessed as increase in intracellular Ca2+ flux by Fluo 4-AM dye based assay; assay type: functional, cell-based; details: HEK-293T
Summary of the method: (§4)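 Plasmid titration: HEK293T cells transiently transfected with 5 μg or 0.05 μg hGPR40 expression plasmid, plated on poly-D-lysine and held 24 h. Loaded with Fluo 4-AM (3 μM) and probenecid (2.5 mM) in HBSS/0.1% BSA for 90 min, washed, equilibrated 10 min. Ca2+ response measured as change in 585/525 ratio after compound addition; mean ± SD of three experiments.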

[19] = target: T3, Free fatty acid receptor 1; experiment: Agonist activity at human GPR40 expressed in CHO cells assessed as increase in intracellular Ca2+ flux by Fluo 4-AM dye based assay relative to 3-(4-((2',6'-dimethylbiphenyl-3-yl)methoxy)phenyl)propanoic acid; assay type: functional, cell-based; summary of the method: as §1
[20] = target: T3, Free fatty acid receptor 1; experiment: Agonist activity at human GPR40 expressed in HEK293T cells transfected with 5 ug of GPR40 expression plasmid assessed as increase in intracellular Ca2+ flux by Fluo 4-AM dye based assay; assay type: functional, cell-based; details: HEK-293T; summary of the method: as §4
[21] = target: T3, Free fatty acid receptor 1; experiment: Agonist activity at human GPR40 expressed in CHO cells assessed as increase in intracellular Ca2+ flux by Fluo 4-AM dye based assay; assay type: functional, cell-based

Sequence of Free fatty acid receptor 1 (Mus musculus) (Q76JU9 whole entry): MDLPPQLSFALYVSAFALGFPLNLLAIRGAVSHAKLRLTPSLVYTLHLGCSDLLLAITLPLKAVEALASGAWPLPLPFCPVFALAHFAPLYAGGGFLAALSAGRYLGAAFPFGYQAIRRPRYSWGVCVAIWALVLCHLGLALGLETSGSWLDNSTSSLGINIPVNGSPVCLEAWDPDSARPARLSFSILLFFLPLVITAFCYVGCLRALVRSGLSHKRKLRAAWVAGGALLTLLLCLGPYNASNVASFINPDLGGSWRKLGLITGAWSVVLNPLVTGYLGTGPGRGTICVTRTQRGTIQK
T3 sequence (O14842 whole entry): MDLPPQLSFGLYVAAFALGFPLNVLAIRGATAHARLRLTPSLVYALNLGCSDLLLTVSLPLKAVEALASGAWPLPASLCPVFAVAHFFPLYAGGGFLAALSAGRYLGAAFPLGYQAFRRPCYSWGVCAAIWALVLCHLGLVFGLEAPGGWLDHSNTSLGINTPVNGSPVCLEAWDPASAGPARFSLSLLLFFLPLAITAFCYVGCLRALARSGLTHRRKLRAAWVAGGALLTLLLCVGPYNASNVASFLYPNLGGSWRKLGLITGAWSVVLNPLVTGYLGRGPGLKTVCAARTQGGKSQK

Activity [1]: Not Active
EC50 [2]: > 10 µM
EC50 [3]: > 10 µM
bioavailability [5]: 13.3%
Cmax [6]: 2180 ng/mL
Cmax [7]: 834 ng/mL
AUC(0-t) [8]: 3320 ng·h/mL
AUC(0-t) [9]: 4420 ng·h/mL
half-life [10]: 3.8 h
half-life [11]: 3.9 h
Tmax [12]: 1 h
MRT last [13]: 3.2 h
MRT last [14]: 5 h
Activity [15]: Active
Activity [16]: Active
Activity [17]: inactive
Activity [18]: Active
Emax [19]: 244%
Activity [20]: Active
EC50 [21]: 0.081 µM
SMILES: CC#C[C@@H](CC(=O)O)c1ccc(OCc2cccc(-c3c(C)cc(OCCCS(C)(=O)=O)cc3C)c2)s1
Activity [4]: Active
